One compound from ChEMBL document CHEMBL6083194, “Discovery and evaluation of 3-(2-isocyanobenzyl)-1H-indole derivatives as potential quorum sensing inhibitors for the control of Pseudomonas aeruginosa infections in vitro” (RSC Med Chem, 2024) can be followed below.

Experiment [1] relates to Pseudomonas aeruginosa. As to the kind of experiment: Downregulation of lasI gene expression in Pseudomonas aeruginosa PAO1 assessed as fold decrease at 25 ug/ml by RT-qPCR analysis. It counts as functional. The settings on record: dose 25 µg/ml.
Experiment [2] has as its system Pseudomonas aeruginosa. Description: Downregulation of lasR gene expression in Pseudomonas aeruginosa PAO1 assessed as fold decrease at 25 ug/ml by RT-qPCR analysis. It counts as functional. The following applies: dose 25 µg/ml.
A short description of experiment [3]: Inhibition of quorum sensing system in Pseudomonas aeruginosa PAO1. In outline:
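Plate screen. CV026 grown overnight in LB with 50 μg ml−1 kanamycin; 15 μl seeded into 15 ml LB agar (1.0% agarose) containing 20 μM C4-HSL. PAO1 plates run in parallel. Test colonies inoculated by toothpick, incubated overnight at 37 °C. Ring of colourless viable cells around the colony scored as inhibition.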

In experiment [4] the test system is Pseudomonas aeruginosa. As to the kind of experiment: Inhibition of biofilm formation in Pseudomonas aeruginosa PAO1 at 1/2 times MIC incubated for 24 hrs crystal violet staining based SEM assay. It counts as functional.
The test system of experiment [5] is Pseudomonas aeruginosa. Description: Inhibition of pyocyanin production in Pseudomonas aeruginosa PAO1 at 1/2 time MIC incubated for 18 hrs. Type of experiment: functional. In outline:
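Overnight PAO1 in LB diluted to OD600 = 0.05, subcultured 5–7 h to mid-log, rediluted to OD600 = 0.05. 5 mL with compound grown 18 h at 37 °C, 200 rpm. Supernatant extracted with 3 mL chloroform, back-extracted into 0.2 M HCl, absorbance at 520 nm.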

Experiment [6] concerns Pseudomonas aeruginosa. Description: Inhibition of rhamnolipid production in Pseudomonas aeruginosa PAO1 at 1/2 to 1/4 times MIC by orcinol method. Type of experiment: functional, organism-based. The method, boiled down: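 Overnight PAO1 diluted 1:100 into LB with compound, 37 °C, 180 rpm; DMSO control. Supernatant (100 μL) mixed with 900 μL 0.19% orcinol in 53% H2SO4, heated 30 min at 80 °C, cooled, read at 421 nm.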

Experiment [7] can be described thus: Inhibition of quorum sensing system in Pseudomonas aeruginosa PAO1 assessed as reduction in 3-oxo-C12-HSL level at 6.25 to 25 ug/ml incubated for 24 hrs by LC-MS/MS method. The following applies: dose 6.25-25 µg/ml.
The nature of experiment [8]: Inhibition of quorum sensing system in Pseudomonas aeruginosa PAO1 assessed as reduction in 3-oxo-C12-HSL level at 12.5 ug/ml incubated for 24 hrs by LC-MS/MS method. The settings on record: dose 12.5 µg/ml.
Experiment [9] concerns Pseudomonas aeruginosa. As to the kind of experiment: Inhibition of biofilm formation in Pseudomonas aeruginosa PAO1 at 12.5 ug/ml incubated for 24 hrs crystal violet staining based assay. It counts as functional. The method, boiled down: (§1)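 PAO1 grown statically for 24 h in LB ± compound in 24-well plates. Planktonic cells removed; attached cells stained with 0.05% crystal violet, rinsed, dissolved in 95% ethanol, read at OD570. DMSO negative, resveratrol positive control; SD from three independent experiments.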

In experiment [10] the test system is Pseudomonas aeruginosa. As to the kind of experiment: Inhibition of biofilm formation in Pseudomonas aeruginosa PAO1 at 25 ug/ml incubated for 24 hrs crystal violet staining based assay. Type of experiment: functional. The method, boiled down: as §1
The test system of experiment [11] is Pseudomonas aeruginosa. Description: Induction of biofilm eradication in Pseudomonas aeruginosa PAO1 at 6.25 ug/ml by crystal violet staining based assay. The following applies: dose 6.25 µg/ml. Type of experiment: functional. The method, boiled down: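 PAO1 biofilms grown overnight at 37 °C in LB in 24-well plates, washed with PBS, then fresh LB with compound added and grown overnight again. Washed, methanol-fixed, crystal violet stained, ethanol solubilised, read at OD570. DMSO negative, resveratrol positive control.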

For experiment [12], the system named is Pseudomonas aeruginosa. Description: Anti-virulence effect in Pseudomonas aeruginosa PAO1 assessed as inhibition of pyocyanin production. Type of experiment: functional, organism-based. The method, boiled down:
(§2)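 Overnight PAO1 culture in LB at 37 °C, diluted to OD600 0.05 and subcultured 5–7 h to mid-log phase, then re-diluted to OD600 0.05. Grown 18 h at 37 °C and 200 rpm with compound (6.25, 12.5, 25 μg mL−1) or DMSO. Supernatant extracted into chloroform, back-extracted into 0.2 M HCl, read at 520 nm.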

In experiment [13] the test system is Pseudomonas aeruginosa. As to the kind of experiment: Anti-virulence effect in Pseudomonas aeruginosa PAO1 assessed as inhibition of pyocyanin production at 12.5 ug/ml. Type of experiment: functional. Further details: scale not given: the % may be the effect or the level left. The following applies: dose 12.5 µg/ml. The method, boiled down: as §2
In experiment [14] the test system is Pseudomonas aeruginosa. As to the kind of experiment: Anti-virulence effect in Pseudomonas aeruginosa PAO1 assessed as inhibition of rhamnolipid production at 25 ug/ml. It counts as functional. Further details: scale not given: the % may be the effect or the level left. The settings on record: dose 25 µg/ml. The method, boiled down: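 PAO1 culture supernatant from growth with compound (6.25–25 μg mL−1) at 37 °C and 180 rpm, or with DMSO or RSV (25 μg mL−1) as controls. Orcinol assay: 100 μL sample plus 0.19% orcinol in 53% H2SO4, heated 30 min at 80 °C, cooled, read at 421 nm. At least three experiments in triplicate.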

In experiment [15] the test system is Pseudomonas aeruginosa. As to the kind of experiment: Downregulation of PA5439 gene expression in Pseudomonas aeruginosa PAO1 assessed as fold decrease at 25 ug/ml by RT-qPCR analysis. The following applies: dose 25 µg/ml. Type of experiment: functional.

The source made the active and inactive calls. No cut-off for these calls is given here.

`Cc1cccc(C#N)c1Cc1c[nH]c2ccccc12`: the “fold change (FC)” value with Pseudomonas aeruginosa [1] was determined as 5; in the experiment on Pseudomonas aeruginosa [2], 4.42; in the experiment on Pseudomonas aeruginosa [15] it was 10.87. Moreover, the inhibition entry in [3] is “Active; Strong Inhibition Observed”; in experiment [8] it was 72%. The “inhibition (INH)” value in the experiment with Pseudomonas aeruginosa [4] is given as 52%; in the experiment on Pseudomonas aeruginosa [5] it was 64%. In addition, the inhibition result (in the experiment with Pseudomonas aeruginosa [6]; in experiment [7]) was “Active” each time. In the experiment on Pseudomonas aeruginosa [9], this compound displayed an inhibition at 12.5 µg/mL of 53%. In the experiment on Pseudomonas aeruginosa [10], this compound returned an inhibition at 25 µg/mL of 70%. The Activity in the experiment with Pseudomonas aeruginosa [11] was 43%; with Pseudomonas aeruginosa [12], “Dose-dependent-effect”; with Pseudomonas aeruginosa [13] it was 57%; in the experiment with Pseudomonas aeruginosa [14], 23%.
